Source: PubChem (several laboratories)
APP 5'UTR act – activates APP 5'UTR luciferase reporter. SH-SY5Y APP 5'UTR luciferase reporter, luminescence; zero percent = DMSO vehicle wells. activation, % at 2 µM. 190,000 tested, 1% active. AID 1276;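 active = activation above a set limit, based on mean plus 3 SD of controls, cut at about 140% in these data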
NF-kB neuron act – NF-kB expression increase, human neuronal cells; NF-kB reporter expression; hits give high values; fold change at 12.5 µM; 190,000 tested, 1.6% active; in the data active = fold change above about 3.3
STAT1 act – activators of IFN-gamma induced STAT1 signaling. NIH 3T3 STAT1-luciferase reporter, luminescence; 100% = IFN-gamma alone, no compound. activation (% of control), % at 5.5 µM. 200,000 tested, 2.6% active;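 active = activation above the screen-wide mean activation plus 3 SD, cut at about 130% in these data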
STAT3 inh-1 – inhibitors of IL-6 induced STAT3 signaling; U3A cells, IL-6 STAT3-luciferase reporter, luminescence; host cell line lacks STAT1; inhibition, % at 5.5 µM; 190,000 tested, 0.89% active;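 active = inhibition above the mean inhibition across all screened compounds plus 3 SD, cut at about 44% in these data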
STAT1 blocker – inhibitors of IFN-gamma induced STAT1 signaling; NIH 3T3 STAT1-luciferase reporter, luminescence; inhibition, % at 5.5 µM; 200,000 tested, 0.35% active;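 active = inhibition above a set limit, the mean inhibition across all tested compounds plus 3 SD, cut at about 34% in these data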
STAT3 act – STAT3 signaling activation; U3A cells, IL-6 STAT3-luciferase reporter, luminescence; 100% = signal with IL-6 EC80 alone; 190,000 tested, 0.91% active; AID 871; activation (% of control), % at 5.6 µM;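 active = activation above the screen-wide mean of compound activation plus 3 SD, cut at about 130% in these data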
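Material: STAT3-luciferase reporter U3A cells; Probe or stimulus: IL-6 (33 ng/mL); Incubation: compound pre-incubation 1 h before IL-6, then 6 h stimulation at 37 °C; Technique: luminescence from STAT3-driven luciferase reporter; Evaluation: % activation versus median of IL-6-stimulated wells; Controls: IL-6-only high control.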
STAT3 inh-2 – STAT3 inhibition, confirmation assay. AID 1265. 1,200 tested, 45% active. shares compounds with STAT3 inh-1. U3A cells, IL-6 STAT3 luciferase reporter, luminescence; cell line lacks STAT1. inhibition, % at 5.7 µM;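 active = inhibition above the hit cutoff computed for the primary STAT3 screen, cut at about 44% in these data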
NFkB inh STAT3ct – inhibits NF-kappaB, counter-screen to STAT3 inhibitors; shares compounds with STAT3 inh-1; HEK293T NF-kB luciferase reporter, TNF-alpha induced; inhibition, % at 5.7 µM; 1,200 tested, 36% active; AID 1308;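 active = inhibition above the mean of solvent-only control wells plus 3 SD, cutoff set per campaign, cut at about 13% in these data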
STAT1 inh 2 – inhibits STAT1, counter-screen to STAT3 inhibitors | shares compounds with STAT3 inh-1 | NIH 3T3 STAT1-luciferase reporter, IFN-gamma induced, luminescence | AID 1317 | inhibition, % at 5.7 µM | 1,200 tested, 27% active;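 active = inhibition above the mean plus 3 SD of solvent-only control wells, limit set per screening run, cut at about 16% in these data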
Numbers stand for hits; - = inactive; . = no result given. In the library only some 4.9% were active in any assay of this set; here they are far more common.

SMILES	APP 5'UTR act	NF-kB neuron act	STAT1 act	STAT3 inh-1	STAT1 blocker	STAT3 act	STAT3 inh-2	NFkB inh STAT3ct	STAT1 inh 2
CN(C(=O)c1cccnc1)c1nnc(-c2cnccn2)s1	-	-	-	-	-	-	.	.	.
COc1ccc(C(=O)Nc2nnc(-c3ccco3)s2)cc1	.	4.82	-	82.3	35.2	-	54.7	19.4	-
CCCCCn1c(=O)[nH]c2cc(C(=O)N3CCN(Cc4ccc5c(c4)OCO5)CC3)ccc2c1=O	-	-	-	87	-	-	88	42	23
Nc1nc(SCn2nnc3ccccc3c2=O)n[nH]1	-	-	-	-	-	-	.	.	.
Cc1ccc(Nc2nc(CSc3nnc(-c4cccs4)o3)cs2)cc1	-	-	-	-	-	-	.	.	.
COc1cc(NC(=O)c2ccc3c(c2)OCCO3)ccc1NC(=O)c1cccs1	-	-	-	-	-	-	.	.	.
O=C(Nc1ccc(-c2cn3ccsc3n2)cc1)c1ccc(F)c(S(=O)(=O)N2CCOCC2)c1	-	-	-	45	-	-	-	-	-
N/C(=N\N=C\c1cccc(O)c1)c1nonc1N	154.8	8.69	-	63.0	-	-	-	-	-
CCc1ccc(NC(=O)c2cc(C(C)C)on2)cc1	137	8	-	48	-	-	-	-	-
O=c1[nH]c(SCc2ccccc2F)nc2ccccc12	-	-	-	-	-	-	.	.	.
Cc1cc(C=C2C(=O)c3ccccc3C2=O)c(C)n1-c1cccc(C(=O)O)c1	-	-	-	-	-	-	.	.	.
NS(=O)(=O)c1ccc(CNC(=O)CCSCCC(=O)NCc2ccc(S(N)(=O)=O)cc2)cc1	-	-	-	-	-	-	.	.	.
COc1ccc(CCN2C(=O)C3C4C=CC(C3C2=O)C2C(=O)N(CCc3ccc(OC)c(OC)c3)C(=O)C42)cc1OC (centres undefined)	-	-	-	68	-	-	66	29	-
O=C(CSC1=NCCS1)Nc1ccnc2ccccc12	-	-	-	64.2	-	-	74.7	20.8	24.1
Cc1cccc(Nc2ncnc3ccccc23)c1	-	-	-	-	-	-	.	.	.
CN1CCN(c2ncnc3c2cnn3-c2ccc(Cl)cc2)CC1	-	-	-	53	-	-	-	-	-
CCNC(=S)NNC(=O)c1cc(-c2cccc(C)c2)nc2ccccc12	-	-	-	-	-	-	.	.	.
CC(=O)Nc1ccc(SCC(=O)c2cc(C)n(-c3ccccc3)c2C)cc1	-	-	141	44	-	-	-	-	-
COc1ccc(C(CNC(=O)c2cc(F)c(F)c(F)c2F)N2CCOCC2)cc1 (centres undefined)	-	-	-	-	-	-	.	.	.
Cc1cc(N=NC(=O)c2ccccc2)ccc1O	-	-	-	55	-	-	-	-	-
Cc1[nH]c(=O)[nH]c(=O)c1S(=O)(=O)N1CCCC(C(=O)NCCC2=CCCCC2)C1 (centres undefined)	-	-	-	-	-	-	.	.	.
CCC(C)c1ccccc1NC(=O)COC(=O)c1ccc(C)c(NC(=O)c2ccco2)c1 (centres undefined)	-	-	-	-	-	-	.	.	.
COc1ccc(NC(NC(=O)c2ccc(OC)cc2)C(Cl)(Cl)Cl)cc1 (centres undefined)	-	-	-	50	-	-	-	-	-
Cc1cc(C)nc(N/N=C/c2cccc(Cl)c2)n1	-	-	-	-	-	-	.	.	.
CC(=O)N1CCN(c2ccc(NC(=O)COc3ccc(Cl)cc3Cl)cc2)CC1	-	-	-	60.5	-	-	-	-	-
SMILES	APP 5'UTR act	NF-kB neuron act	STAT1 act	STAT3 inh-1	STAT1 blocker	STAT3 act	STAT3 inh-2	NFkB inh STAT3ct	STAT1 inh 2
CC(NC(=S)NCc1ccccc1)C12CC3CC(CC(C3)C1)C2 (centres undefined)	-	-	-	-	-	-	.	.	.
CC(C)c1ccc(CN2CC(C(=O)Nc3ccccc3)CC2=O)cc1 (centres undefined)	-	-	-	-	-	-	.	.	.
Clc1ccccc1Nc1nnc(-c2ccncc2)s1	160	4.2	131	60	-	-	-	20	-
COc1ccccc1N1CCN(C(=O)CSc2nnc3n2C(C)(C)Cc2ccccc2-3)CC1	-	-	-	57	-	-	53	14	19
CC1=Nc2ccccc2N=C(NC(=O)c2ccccc2)C1c1ccccc1 (centres undefined)	-	-	-	-	-	-	.	.	.
O=C1C(=C2SCCCS2)CC/C1=C\c1ccc(F)cc1	-	-	-	115	-	-	93	81	-
Cc1nn(-c2ccccc2Cl)c(Cl)c1/C=N/Nc1cccc(C(=O)O)c1	-	9.8	-	51	-	-	-	61	46
Cc1ccc(/C=N/Nc2ncc(Cl)cc2Cl)s1	-	-	-	-	-	-	.	.	.
O=C(Nc1ccccc1-c1nnn(CC(=O)N2CCOCC2)n1)c1ccc(F)cc1	-	-	-	-	-	-	.	.	.
COc1ccc(NC(=S)Nc2ncccc2C)c(OC)c1	-	-	-	47	-	-	-	-	-
CCOC(=O)c1sc2nc3n(c(=O)c2c1C)CCC3	-	-	-	-	-	-	.	.	.
CC(=O)c1cccc(NC(=O)CCOc2ccccc2)c1	-	-	-	-	-	-	.	.	.
Cc1ccc(C(=O)N2CCN(c3ccccc3Cl)CC2)cc1[N+](=O)[O-]	-	-	-	-	-	-	.	.	.
Cc1cccc(Oc2ccc(NC(=O)c3ccccc3C(=O)O)cc2)c1C	-	-	-	-	-	-	.	.	.
CCOC(=O)c1ccc(NC(=O)c2cccc(S(=O)(=O)N3CCOCC3)c2)cc1	-	-	-	58	-	-	-	-	-
Cc1ccc(-c2nc3ccc([N+](=O)[O-])cc3[nH]2)cc1	152	5.9	-	77	-	-	-	-	-
CS(=O)(=O)N1CCN=C1SCc1ccc([N+](=O)[O-])cc1	-	-	-	-	-	-	.	.	.
c1ccc2sc(NN=C3CCCCCC3)nc2c1	149.1	-	-	75.4	34.3	-	-	-	-
O=C(NCCc1ccccc1)c1ccc([N+](=O)[O-])cc1	151.5	4.29	-	44.5	-	-	-	-	-
COc1ccc2[nH]c(=O)c(CN(Cc3cccnc3)C(=S)NCC3CCCO3)cc2c1 (centres undefined)	-	-	-	-	-	-	.	.	.
CCCCOC(=O)Nc1ccc(S(=O)(=O)Nn2cnnc2)cc1	-	-	-	-	-	-	.	.	.
